Shown are actives, neighbours in structure and some others; about 2.6% of the full set was active somewhere.
SENP8 block-1: SENP8 protease inhibitors, primary screen, biochemical, luminescence | Sentrin-specific protease 8 (Homo sapiens), Q96LD8 | purified SENP8, Z-RLRGG-aminoluciferin cleavage | inhibition, % at 10 µM | actives 1.2% (n = 330,000) | AID 2540, 2010; in the data active means inhibition above about 50%
SENP1 FRET inh: human SENP1 catalytic domain inhibitors, primary screen, biochemical, FRET, uHTS. recombinant SENP1 catalytic domain, CyPet-SUMO1-YPet FRET cleavage. inhibition, % at 10 µM. actives 0.21% (n = 360,000);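 active means inhibition at least 30% at 10 µM, raw YFP signal under a set limit, fluorescence ratio 0.5 to 1.5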;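 further: 0% = enzyme with DMSO and 100% = no enzyme wells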
Target sequence (Q9P0U3 419-644 limits assumed): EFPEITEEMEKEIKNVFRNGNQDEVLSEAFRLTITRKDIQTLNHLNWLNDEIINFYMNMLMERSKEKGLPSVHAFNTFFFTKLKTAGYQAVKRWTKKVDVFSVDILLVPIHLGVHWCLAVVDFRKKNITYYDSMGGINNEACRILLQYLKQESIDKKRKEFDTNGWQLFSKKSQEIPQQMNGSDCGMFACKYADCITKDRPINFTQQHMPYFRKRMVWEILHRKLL
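material = recombinant human SENP1 catalytic domain, His6-tagged | quantity = 20 pM enzyme | reagent = 25 nM SUMO1 FRET substrate | compound dosing = 10 µM single point, 0.5% DMSO | timing = 50 min enzyme reaction, room temperature, light-protected | detection = FRET, CFP and YFP emission | control set = no-enzyme low, enzyme-DMSO high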
SENP6 inh: SENP6 protease inhibitors, primary screen, biochemical, luminescence, uHTS | Sentrin-specific protease 6 (Homo sapiens), Q9GZR1 | Recombinant SENP6 catalytic domain, aminoluciferin luminescence | inhibition, % at 10 µM | actives 1.8% (n = 330,000);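 active means inhibition above about 50% at the single tested dose, limit read from the data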;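 further: plate controls were DMSO wells with enzyme for no effect and DMSO wells lacking enzyme for full effect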
UCH37 inh: inhibitors of human UCH37 deubiquitinase, primary screen, biochemical, Ub-AMC cleavage, fluorescence; inhibition, % (concentration not given with the values); purified proteasome/UCH37; Ubiquitin carboxyl-terminal hydrolase isozyme L5 (Homo sapiens), Q9Y5K5; actives 0.33% (n = 330,000); AID 588478, 2011;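 active means mean inhibition over replicate wells above about 20%, limit read from the data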;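 further: 0% = compound-free wells with enzyme and 100% = wells lacking proteasome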
Target sequence (Q9Y5K5 whole entry, looked up): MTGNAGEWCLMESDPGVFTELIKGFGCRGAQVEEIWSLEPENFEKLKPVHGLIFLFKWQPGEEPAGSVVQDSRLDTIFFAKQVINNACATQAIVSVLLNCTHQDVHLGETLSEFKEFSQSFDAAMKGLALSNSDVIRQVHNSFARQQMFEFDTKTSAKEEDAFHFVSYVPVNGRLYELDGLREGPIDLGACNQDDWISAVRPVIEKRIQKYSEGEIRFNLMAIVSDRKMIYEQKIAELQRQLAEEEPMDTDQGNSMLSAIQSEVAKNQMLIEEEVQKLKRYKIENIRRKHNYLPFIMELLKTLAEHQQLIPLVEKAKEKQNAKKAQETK
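assay system = human UCH37 enzyme supplied as purified proteasome complex | amount = proteasome at 0.15 nM in the dispensed enzyme solution | schedule = 30 min compound-proteasome preincubation then 25 min substrate reaction, room temperature | measured by = fluorescence, ex 355 nm, em 460 nm | benchmarks = no-proteasome wells (full inhibition) and compound-free wells (no inhibition)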
SENP7 inh: SENP7 protease inhibitors, primary screen, biochemical, luminescence, uHTS | inhibition, % at 5 µM | recombinant SENP7, Z-RLRGG-aminoluciferin luminescence, 40 min | AID 434973, 2010 | actives 1.5% (n = 330,000) | Sentrin-specific protease 7 (Homo sapiens), Q9BQF6;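 active means inhibition above about 50% at the single test dose, limit read from the data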;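 further: plate controls were DMSO with enzyme for no effect and no enzyme buffer wells for full effect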
SENP8 block-2: human SENP8 protease inhibitors, primary screen, biochemical, fluorescence, Nedd8 protein substrate, uHTS; Sentrin-specific protease 8 (Homo sapiens), Q96LD8; recombinant SENP8; inhibition, % at 20 µM; actives 0.64% (n = 360,000); AID 602440, 2012; in the data active means inhibition mostly above about 40%, no sharp cut-off; inactive means mostly below about 27%
SENP8 confirm: SENP8 protease inhibitors, retest, confirmation, biochemical, luminescence, single concentration; AID 488912, 2010; inhibition, % at 12.5 µM; Recombinant SENP8, Z-RLRGG-aminoluciferin luminescence, 60 min; shares compounds with SENP7 inh; actives 40% (n = 6,200);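 active means mean inhibition across replicates above about 50%, limit read from the data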
SENP6 confirm: SENP6 protease inhibitors, confirmation, biochemical, luminescence, single concentration; actives 58% (n = 6,200); inhibition, % at 12.5 µM; shares compounds with SENP7 inh; AID 488915, 2010; recombinant SENP6, Z-RLRGG-aminoluciferin luminescence
SENP7 conf: SENP7 protease inhibitors, retest, confirmation, biochemical, luminescence, single concentration | shares compounds with SENP7 inh | recombinant SENP7, Z-RLRGG-aminoluciferin luminescence, 40 min | inhibition, % at 12.5 µM | actives 69% (n = 6,200) | AID 488917, 2010
Casp3 select: caspase-3 protease inhibitors, confirmation, selectivity assay for SENP inhibitor project, biochemical, single concentration; shares compounds with SENP7 inh; purified caspase-3, Z-DEVD-aminoluciferin luminescence, 60 min; actives 60% (n = 6,200); inhibition, % at 12.5 µM; AID 488918, 2010;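 active means mean inhibition above about 50%, limit read from the data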;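 further: plate controls were enzyme with DMSO for no effect and wells without caspase-3 for full effect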
SENP luc ctr: counter-screen for SENP inhibitors: luminescence interference. shares compounds with SENP7 inh. Pre-incubated SENP8/Z-RLRGG-aminoluciferin, luciferase luminescence interference. inhibition, % at 12.5 µM. actives 39% (n = 6,200). AID 488919;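 active means mean inhibition above about 50% when retested at one dose, limit read from the data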;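 further: plate controls were DMSO wells with completed reaction for no effect and substrate without enzyme for full effect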
An asterisk follows results filed as active; i = inactive; x = not tested or not shown.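 How the source made its calls, unless noted: active means mean inhibition above about 50% in the one-dose retest (limit read from the data); inactive means the rest.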

SMILES	SENP8 block-1	SENP1 FRET inh	SENP6 inh	UCH37 inh	SENP7 inh	SENP8 block-2	SENP8 confirm	SENP6 confirm	SENP7 conf	Casp3 select	SENP luc ctr
CCOC(=O)c1c(NC(=O)C(=O)NN=Cc2ccc(OCC)cc2)sc2c1CCCCC2	x	x	x	-161	x	x	x	x	x	x	x
O=C1CNC(=S)N1c1nc(-c2ccccc2)cs1	88*	-1	96*	-11	88*	18	-4	6	2	14	7
CC(=NNC(=O)c1cccc(C)c1O)c1ccc(NC(=O)Cc2ccccc2)cc1	x	x	x	11	x	x	x	x	x	x	x
O=C(N/N=C/c1ccc(-c2ccccc2C(=O)O)o1)c1cccs1	21	-11	51*	x	19	-307	41	32	64*	73*	20
O=C1NC(=O)/C(=C/c2ccc(-c3cccc([N+](=O)[O-])c3)o2)S1	66*	1	86*	11	55*	27	78*	60*	43	21	15
CC(=NNC(=O)c1cccs1)c1ccc2c(c1)OCCO2	-11	-1	-2	-10	-14	-49	x	x	x	x	x
O=C(Nc1ccc(-c2noc(CCc3ccccc3)n2)cc1)c1ccco1	55*	-5	78*	4	60*	-10	68*	71*	90*	53*	10
Cc1csc(NC(=O)COc2ccc3c(c2)CCC3)n1	74*	-2	82*	3	84*	6	81*	80*	96*	80*	46
COc1cc(C)nc(Oc2ccc(C=NO)cc2)n1	x	x	x	1	x	x	x	x	x	x	x
C=CCn1c(O)c(N=NC(=S)Nc2ccccc2F)c2ccccc21	-6	6	9	4	-2	23	x	x	x	x	x
Cc1nn(-c2ccccc2Cl)c(Cl)c1C=NNc1nc2ccccc2s1	x	x	x	4	x	x	x	x	x	x	x
CC(C)N(C(=O)C[n+]1ccc(C=NO)cc1)C(C)C	x	x	x	4	x	x	x	x	x	x	x
Cc1ccc(NC(=O)c2ccc(Cl)nc2)cc1	-5	1	-17	0	7	16	x	x	x	x	x
CON=C(Cn1ncc(N2CCOCC2)c(Br)c1=O)c1ccc(Cl)cc1	x	x	x	3	x	x	x	x	x	x	x
O=C(Cc1cccs1)NN=Cc1ccc(OCc2ccccc2)cc1	x	x	x	3	x	x	x	x	x	x	x
COc1ccccc1CCn1c(N)c(C#N)c2nc3ccccc3nc21	23	-51	51*	-426	25	-283	-20	-6	-3	-6	-3
CC(C)NC(=S)NN=C1CCCc2ccccc21	x	x	x	6	x	x	x	x	x	x	x
O=C(O)c1ccc(C(=O)Nc2cccc3ccccc23)c(C(=O)O)c1	33	-6	67*	-12	57*	-311	-3	5	-2	7	8
COc1cc(-c2nc(-c3cccc(C)c3)no2)cc(OC)c1OC	-4	-1	3	1	7	10	x	x	x	x	x
O=[N+]([O-])c1ccccc1N/N=C/c1cccc(O)c1O	88*	4	92*	x	98*	55*	16	30	20	22	12
Oc1ccccc1C=Nn1c2ccccc2c2ccccc21	x	x	x	8	x	x	x	x	x	x	x
Cc1cccc(-c2noc(-c3c(C)noc3C)n2)c1	57*	0	71*	3	48	26	29	38	52*	50	16
O=C(O)c1ccc(N/N=C/c2ccncc2)cc1	85*	1	90*	x	94*	5	91*	93*	100*	88*	94*
O=C(NCCN1CCCCC1)c1ccc(C=NO)nc1	x	x	x	3	x	x	x	x	x	x	x
COc1ccc(-c2csc(N3C(=N)SCC3=O)n2)cc1	80*	2	74*	3	9	21	20	12	17	18	0
SMILES	SENP8 block-1	SENP1 FRET inh	SENP6 inh	UCH37 inh	SENP7 inh	SENP8 block-2	SENP8 confirm	SENP6 confirm	SENP7 conf	Casp3 select	SENP luc ctr
CC(=O)Oc1oc(-c2ccccc2)nc1C=Nc1ccccc1	2	-2	3	2	-6	13	x	x	x	x	x
Cn1ncc(N=Cc2ccccc2[N+](=O)[O-])c1C(N)=O	-1	2	-7	6	-9	-5	x	x	x	x	x
COc1ccccc1/C=C/C=Nn1c(-c2ccccn2)n[nH]c1=S	x	x	x	9	x	x	x	x	x	x	x
O=[N+]([O-])c1cc(C=NN2CCN(C3c4ccccc4-c4ccccc43)CC2)ccc1Cl	x	x	x	7	x	x	x	x	x	x	x
FC(F)(F)c1cccc(-c2nc3nc(Cl)c(Cl)nc3[nH]2)c1	93*	-56	95*	x	92*	-264	97*	98*	102*	92*	87*
CO/N=C/C(C(C)=O)C(=O)Nc1ccc(Cl)cc1Cl (stereo not drawn)	10	-3	56*	x	-4	9	12	15	46	26	16
Cn1c(=N)n(CC(=O)c2ccc(F)cc2)c2ccccc21	46	4	62*	5	20	22	34	25	25	38	62*
O=C(Cc1cccs1)Nc1ccccc1C(=O)O	45	0	63*	3	31	6	52*	50*	84*	88*	71*
COc1ccc(-c2[nH]ncc2C=NNC(=O)c2cc(Br)ccc2O)c(OC)c1	x	x	x	-30	x	x	x	x	x	x	x
Cc1ccc(S(=O)(=O)Nc2nc3ccccc3nc2N2CCN(c3ccccc3F)CC2)cc1	1	-5	-9	2	1	-482	x	x	x	x	x

Assay outcomes deposited in PubChem BioAssay by several laboratories.
